Reference: ChEMBL document CHEMBL4346672, “Antimicrobial and KPC/AmpC inhibitory activity of functionalized benzosiloxaboroles” (Eur J Med Chem, 2019)
In brackets after ≈: the same amount, converted by molar mass. Activity calls are given as the source filed them. The calls are words filed in the database; no cut-off is given here.

Tests used:
[1] = system: Serratia marcescens; test: Antibacterial activity against Serratia marcescens ATCC 13880 measured after 18 hrs by CLSI broth dilution method; assay type: functional; conditions: ATCC 13880, 18 h
Summary of the method: (§1)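 Broth MIC in Mueller-Hinton II broth following CLSI, compounds dissolved in DMSO. Strains subcultured twice on tryptic soy agar before testing. Growth read after 35 °C, 18 h.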

[2] = system: Proteus mirabilis; test: Antibacterial activity against Proteus mirabilis ATCC 12453 assessed as diameter of zone inhibition measured after 18 hrs by CLSI disc diffusion method; assay type: functional
Summary of the method: (§2)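 Disc diffusion on Mueller-Hinton II agar. Compounds dissolved in DMSO. Strains stored at -80 °C and subcultured twice on tryptic soy agar before testing. Inhibition zones read after 35 °C, 18 h.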

[3] = system: Stenotrophomonas maltophilia; test: Antibacterial activity against Stenotrophomonas maltophilia ATCC 13637 assessed as fold reduction of MIC in presence of efflux pump inhibitor PAbetaN incubated for 18 hrs by broth microdilution method; assay type: functional
Summary of the method: (§3)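 MICs determined with and without PAβN at 50 mg/L in Mueller-Hinton broth containing 1 mM MgSO₄. 2-fold serial dilutions per CLSI. Fold change taken from the paired MICs after 35 °C, 18 h.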

[4] = system: Enterobacter cloacae; test: Antibacterial activity against Enterobacter cloacae DSM 6234 assessed as fold reduction of MIC in presence of efflux pump inhibitor PAbetaN incubated for 18 hrs by broth microdilution method; assay type: functional; summary of the method: as §3
[5] = system: Candida albicans; test: Antifungal activity against Candida albicans ATCC 90028 assessed as diameter of zone inhibition incubated for 24 hrs by CLSI disc diffusion method; assay type: functional
Summary of the method: (§4)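 Yeast disc diffusion on Mueller-Hinton agar supplemented with 2% glucose and 0.5 mg/L methylene blue. Compounds in DMSO. Yeasts subcultured on Sabouraud dextrose agar before testing. Zones read after 35 °C, 24 h.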

[6] = system: Bordetella bronchiseptica; test: Antibacterial activity against Bordetella bronchiseptica ATCC 4617 assessed as diameter of zone inhibition measured after 18 hrs by CLSI disc diffusion method; assay type: functional; summary of the method: as §2
[7] = system: Proteus mirabilis; test: Antibacterial activity against Proteus mirabilis ATCC 12453 assessed as fold reduction of MIC in presence of efflux pump inhibitor PAbetaN incubated for 18 hrs by broth microdilution method; assay type: functional; summary of the method: as §3
[8] = system: Pseudomonas aeruginosa; test: Antibacterial activity against Pseudomonas aeruginosa ATCC 27853 measured after 18 hrs by CLSI broth dilution method; assay type: functional; conditions: ATCC 27853, 18 h; summary of the method: as §1
[9] = system: Escherichia coli; test: Antibacterial activity against Escherichia coli ATCC 25922 measured after 18 hrs by CLSI broth dilution method; assay type: functional; conditions: ATCC 25922, 18 h; summary of the method: as §1
[10] = system: Enterococcus faecium; test: Antibacterial activity against Enterococcus faecium ATCC 6057 assessed as diameter of zone inhibition measured after 18 hrs by CLSI disc diffusion method; assay type: functional; summary of the method: as §2
[11] = system: Pichia kudriavzevii; test: Antifungal activity against Candida krusei ATCC 6258 assessed as decrease in fungal cell growth at 0.78 to 12.5 mg/L incubated for 24 hrs by CLSI broth dilution method; assay type: functional; conditions: ATCC 6258, 24 h
Summary of the method: (§5)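 Yeast broth dilution in RPMI 1640 with 2% glucose, compounds in DMSO. Yeasts pre-grown on Sabouraud dextrose agar. Growth read after 35 °C, 24 h.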

[12] = system: Meyerozyma guilliermondii; test: Antifungal activity against Candida guilliermondii IBA 155 assessed as decrease in fungal cell growth at 0.78 to 12.5 mg/L incubated for 24 hrs by CLSI broth dilution method; assay type: functional; conditions: IBA 155, 24 h; summary of the method: as §5
[13] = system: Candida tropicalis; test: Antifungal activity against Candida tropicalis IBA 171 assessed as decrease in fungal cell growth at 0.78 to 12.5 mg/L incubated for 24 hrs by CLSI broth dilution method; assay type: functional; conditions: IBA 171, 24 h; summary of the method: as §5
[14] = system: Enterobacter cloacae; test: Antibacterial activity against Enterobacter cloacae DSM 6234 measured after 18 hrs by CLSI broth dilution method; assay type: functional; conditions: DSM 6234, 18 h; summary of the method: as §1
[15] = system: Staphylococcus epidermidis; test: Antibacterial activity against Staphylococcus epidermidis ATCC 12228 measured after 18 hrs by CLSI broth dilution method; assay type: functional; conditions: ATCC 12228, 18 h; summary of the method: as §1
[16] = system: Proteus mirabilis; test: Antibacterial activity against Proteus mirabilis ATCC 12453 measured after 18 hrs by CLSI broth dilution method; assay type: functional; conditions: ATCC 12453, 18 h; summary of the method: as §1
[17] = system: Enterococcus faecalis; test: Antibacterial activity against Enterococcus faecalis ATCC 29212 assessed as diameter of zone inhibition measured after 18 hrs by CLSI disc diffusion method; assay type: functional; summary of the method: as §2
[18] = system: Enterococcus faecium; test: Antibacterial activity against Enterococcus faecium ATCC 6057 measured after 18 hrs by CLSI broth dilution method; assay type: functional; conditions: ATCC 6057, 18 h; summary of the method: as §1
[19] = system: Staphylococcus aureus; test: Antibacterial activity against Staphylococcus aureus ATCC 6538P assessed as diameter of zone inhibition measured after 18 hrs by CLSI disc diffusion method; assay type: functional; summary of the method: as §2
[20] = system: Klebsiella pneumoniae; conditions: ATCC 13883
[21] = system: Enterococcus faecalis; test: Antibacterial activity against Enterococcus faecalis ATCC 29212 measured after 18 hrs by CLSI broth dilution method; assay type: functional; conditions: ATCC 29212, 18 h; summary of the method: as §1
[22] = system: Klebsiella pneumoniae; test: Antibacterial activity against Klebsiella pneumoniae ATCC 13883 assessed as fold reduction of MIC in presence of efflux pump inhibitor PAbetaN incubated for 18 hrs by broth microdilution method; assay type: functional; summary of the method: as §3
[23] = system: Staphylococcus epidermidis; test: Antibacterial activity against Staphylococcus epidermidis ATCC 12228 assessed as diameter of zone inhibition measured after 18 hrs by CLSI disc diffusion method; assay type: functional; summary of the method: as §2
[24] = system: Acinetobacter baumannii; test: Antibacterial activity against Acinetobacter baumannii ATCC 19606 assessed as diameter of zone inhibition measured after 18 hrs by CLSI disc diffusion method; assay type: functional; summary of the method: as §2
[25] = system: Serratia marcescens; test: Antibacterial activity against Serratia marcescens ATCC 13880 assessed as fold reduction of MIC in presence of efflux pump inhibitor PAbetaN incubated for 18 hrs by broth microdilution method; assay type: functional; summary of the method: as §3
[26] = system: Meyerozyma guilliermondii; test: Antifungal activity against Candida guilliermondii IBA 155 assessed as diameter of zone inhibition incubated for 24 hrs by CLSI disc diffusion method; assay type: functional; summary of the method: as §4
[27] = system: Staphylococcus aureus; test: Antibacterial activity against Staphylococcus aureus ATCC 6538P measured after 18 hrs by CLSI broth dilution method; assay type: functional; summary of the method: as §1
[28] = system: Bacillus subtilis; test: Antibacterial activity against Bacillus subtilis ATCC 6633 assessed as diameter of zone inhibition measured after 18 hrs by CLSI disc diffusion method; assay type: functional; summary of the method: as §2
[29] = system: Pseudomonas aeruginosa; test: Antibacterial activity against Pseudomonas aeruginosa ATCC 27853 assessed as diameter of zone inhibition measured after 18 hrs by CLSI disc diffusion method; assay type: functional, organism-based; summary of the method: as §2
[30] = system: Candida tropicalis; test: Antifungal activity against Candida tropicalis IBA 171 assessed as diameter of zone inhibition incubated for 24 hrs by CLSI disc diffusion method; assay type: functional; summary of the method: as §4
[31] = system: Burkholderia cepacia; test: Antibacterial activity against Burkholderia cepacia ATCC 25416 assessed as diameter of zone inhibition measured after 18 hrs by CLSI disc diffusion method; assay type: functional; summary of the method: as §2
[32] = system: Stenotrophomonas maltophilia; test: Antibacterial activity against Stenotrophomonas maltophilia ATCC 13637 assessed as diameter of zone inhibition measured after 18 hrs by CLSI disc diffusion method; assay type: functional; summary of the method: as §2
[33] = system: Candida parapsilosis; test: Antifungal activity against Candida parapsilosis ATCC 22019 assessed as decrease in fungal cell growth at 0.78 to 12.5 mg/L incubated for 24 hrs by CLSI broth dilution method; assay type: functional; conditions: Lodderomyces parapsilosis, ATCC 22019, 24 h; summary of the method: as §5
[34] = system: Acinetobacter baumannii; test: Antibacterial activity against Acinetobacter baumannii ATCC 19606 assessed as fold reduction of MIC in presence of efflux pump inhibitor PAbetaN incubated for 18 hrs by broth microdilution method; assay type: functional; summary of the method: as §3

| SMILES | MIC [1] [µg/mL] | diameter of the inhibition zone (DIZ) [2] | fold change (FC) [3] | fold change (FC) [4] | diameter of the inhibition zone (DIZ) [5] [mm] | diameter of the inhibition zone (DIZ) [6] | fold change (FC) [7] | MIC [8] [µg/mL] | MIC [9] [µg/mL] | diameter of the inhibition zone (DIZ) [10] | MIC [11] [µg/mL] | MIC [12] [µg/mL] | MIC [13] [µg/mL] | MIC [14] [µg/mL] | MIC [15] [µg/mL] | MIC [16] [µg/mL] | diameter of the inhibition zone (DIZ) [17] | MIC [18] [µg/mL] | diameter of the inhibition zone (DIZ) [19] [mm] | DIZ [20] | other results |
| --- | --- | --- | --- | --- | --- | --- | --- | --- | --- | --- | --- | --- | --- | --- | --- | --- | --- | --- | --- | --- | --- |
| C[Si]1(C)OB(O)c2cc(F)c(F)cc21 | > 400 | inactive | 16 | 32 | 16 | inactive | 2 | > 400 | > 400 | inactive | 50 (≈ 234 µM) | 6.25 (≈ 29.2 µM) | 0.78 (≈ 3.64 µM) | > 400 | 50 (≈ 234 µM) | 400 (≈ 1870 µM) | inactive | 200 (≈ 934 µM) | 34 | inactive | MIC [21]: 400 µg/mL (≈ 1870 µM); fold change (FC) [22]: 4; diameter of the inhibition zone (DIZ) [23]: 28 mm; diameter of the inhibition zone (DIZ) [24]: inactive; fold change (FC) [25]: 4; diameter of the inhibition zone (DIZ) [26]: 30 mm; MIC [27]: 50 µg/mL (≈ 234 µM); diameter of the inhibition zone (DIZ) [28]: 25 mm; diameter of the inhibition zone (DIZ) [29]: inactive; diameter of the inhibition zone (DIZ) [30]: 13 mm; diameter of the inhibition zone (DIZ) [31]: inactive; diameter of the inhibition zone (DIZ) [32]: 14 mm; MIC [33]: 100 µg/mL (≈ 467 µM); fold change (FC) [34]: 8 |
| C[Si]1(C)OB(O)c2cccc(F)c21 | > 400 | 16 mm | 8 | 32 | 24 | inactive | 2 | > 400 | 400 (≈ 2040 µM) | 12 mm | 50 (≈ 255 µM) | 12.5 (≈ 63.8 µM) | 50 (≈ 255 µM) | > 400 | 25 (≈ 128 µM) | 200 (≈ 1020 µM) | 13 mm | 200 (≈ 1020 µM) | 25 | inactive | MIC [21]: 200 µg/mL (≈ 1020 µM); fold change (FC) [22]: 16; diameter of the inhibition zone (DIZ) [23]: 39 mm; diameter of the inhibition zone (DIZ) [24]: 11 mm; fold change (FC) [25]: 4; diameter of the inhibition zone (DIZ) [26]: 30 mm; MIC [27]: 50 µg/mL (≈ 255 µM); diameter of the inhibition zone (DIZ) [28]: 28 mm; diameter of the inhibition zone (DIZ) [29]: inactive; diameter of the inhibition zone (DIZ) [30]: 14 mm; diameter of the inhibition zone (DIZ) [31]: inactive; diameter of the inhibition zone (DIZ) [32]: 11 mm; MIC [33]: 100 µg/mL (≈ 510 µM); fold change (FC) [34]: 4 |
